# Bioassay records from PubChem.
# In the library only some 1.3% were active in any assay of this set; here they are far more common.
# proCasp7 act = activates human procaspase-7, counter-screen for procaspase-3 activators. P55210. recombinant procaspase-7, Ac-DEVD-pNA absorbance 405 nm; D23A/D198A/D206A triple mutant, cannot self-cleave; scale: DMSO 0, 5 µM enzyme 100. actives 0.093% (n = 330,000). activation, % at 8.5 µM;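 active = percent activation above the screen-wide mean plus 3 SD, cut at about 25% in these data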
# Target sequence (P55210 whole entry D23A/D198A/D206A): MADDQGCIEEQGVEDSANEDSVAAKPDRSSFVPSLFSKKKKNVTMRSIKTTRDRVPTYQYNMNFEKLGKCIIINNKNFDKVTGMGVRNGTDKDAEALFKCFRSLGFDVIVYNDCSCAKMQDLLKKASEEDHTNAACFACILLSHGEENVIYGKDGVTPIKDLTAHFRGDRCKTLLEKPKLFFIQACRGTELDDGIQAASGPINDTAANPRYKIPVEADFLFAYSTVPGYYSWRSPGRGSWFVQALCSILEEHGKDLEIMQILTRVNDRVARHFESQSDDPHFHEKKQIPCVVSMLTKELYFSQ
#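 Assay system: Uncleavable procaspase-7 mutant enzyme | Input: 2 µM procaspase-7 mutant as dispensed | Timing: 1 h compound preincubation, 2 h substrate cleavage, 25 °C | Repeats: One well per compound | Control set: DMSO wells as 0%, DMSO with 5 µM added PC-7 as 100% | Technique: Epi-absorbance of released pNA at 405 nm, two timepoints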
# CHT inh = human CHT choline transport inhibition; CHT-expressing cells, membrane potential dye, choline response; active compounds read low; actives 0.86% (n = 310,000); AID 488975; B-score at 10 µM;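 active = B-score over 3 SD under the library average, and starting fluorescence ratio not unusually high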;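 also: choline stimulus applied at its EC90 after an EC20 pre-addition; B-score computed on integrated fluorescence ratio after choline addition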
# procasp3 activ = procaspase-3 (human) activation | P42574 | AID 463141 | activation, % at 8.5 µM | recombinant procaspase-3 D3A, Ac-DEVD-pNA absorbance 405 nm | actives 0.11% (n = 330,000);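 active = activation above the mean of all tested compounds plus 3 SD, cut at about 21% in these data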;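 also: 0% = DMSO alone and 100% = DMSO wells spiked with extra 5 µM PC-3 D3A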
#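 Technique: 405 nm absorbance of p-nitroaniline, reads at 0 and 120 min; Test system: Procaspase-3 D3A mutant; Incubation: 1 h enzyme-compound preincubation, then 2 h substrate reaction, 25 °C; Repeats: singlicate, each compound tested once; Benchmarks: low control DMSO wells, high control DMSO plus 5 µM PC-3 D3A.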
# CHT allo act = allosteric activators of human choline transporter CHT. AID 488977. B-score at 10 µM. actives 0.49% (n = 310,000). Q9GZV3. CHT-expressing cells, membrane potential dye, choline EC20; active compounds read high; LV-AA mutant CHT in HEK293 cells;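 active = initial fluorescence not abnormally high and integrated response B-score, plate-corrected, over 3 SD above library mean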
# Starred values were filed as active, the others as inactive; i = inactive; / = no result shown.
SMILES,proCasp7 act,CHT inh,procasp3 activ,CHT allo act
CCOc1cc(C(C(=O)NCC2CCCO2)N(C(=O)Cn2nnc3ccccc32)c2ccccc2OC)ccc1O (stereo unspecified),-5,i,-6,i
Cc1c(NS(=O)(=O)c2ccc3c(c2)OCCO3)cccc1-c1nc2cccnc2s1,10,i,7,i
O=C(CNS(=O)(=O)c1ccccc1)NCc1ccco1,-1,i,-14,i
O=C(COC(=O)c1ccccc1NC(=O)c1ccccc1)c1ccc([N+](=O)[O-])cc1,-6,i,-13,6.4*
C=C[C@@]1(C)CC(=O)[C@]2(O)[C@@]3(C)[C@@H](O)CCC(C)(C)[C@@H]3[C@H](O)[C@H](OC(C)=O)[C@@]2(C)O1,-11,-6.4*,7,i
N#C/C(=N\Nc1ccc(Cl)c(Cl)c1)C(=O)C1CC1,-7,i,-16,i
O=C(Nc1cccc(N=Cc2cc(Cl)cc(Br)c2O)c1)c1ccco1,-14,-7.1*,10,i
CSc1nc(SCC(N)=O)c2c3c(sc2n1)CN(C)CC3,16,i,7,6.3*
COC(=O)c1cc(NC(=O)COC(=O)C2CCC2)cc(C(=O)OC)c1,6,i,10,i
CC(=O)Nc1ccc(NC(=O)c2ccc([N+](=O)[O-])cc2Cl)cc1,4,i,-5,i
COc1ccc(CCNC(=O)CSc2nnc(CNC(=O)c3cc(OC)c(OC)c(OC)c3)o2)cc1OC,3,i,5,i
C[C@H]1CC[C@H]2C(=O)N3[C@H](c4ccccc4Br)[C@@H](C)CC[C@H]3C(=O)N2[C@@H]1c1ccccc1Br,-3,i,8,8.1*
CCN(CC)CCNC(=O)c1ccc2c(=O)n(C3CCCC3)c(=S)[nH]c2c1,13,-15*,-9,i
c1csc(-c2cc(N3CCCCC3)c3ccccc3n2)c1,2,i,2,i
CS(=O)(=O)c1sc(C#N)c2c1C(=O)CC(c1ccccc1)C2 (stereo unspecified),-3,-7.1*,-11,i
COC(=O)c1cc(S(=O)(=O)NCc2ccc(Br)cc2)c[nH]1,8,i,-2,i
CN(C1=C(N2CCCCC2)C(=O)c2ccccc2C1=O)c1ccccc1,-15,-5.8*,-6,i
CCC(=O)N(CCC(c1ccccc1)c1ccco1)Cc1cccs1 (stereo unspecified),-1,i,-1,9.5*
COc1ccc(CN2CCN(CCc3ccccc3)C(CCO)C2)cc1Cn1cncn1 (stereo unspecified),-6,i,-2,i
N#C/C(=C(/O)CN1CCCC1)c1nc(-c2ccccc2)cs1,1,i,8,i
CCOC(=O)c1nc2cc3n(c(C)c-2c1C)C(C)C(C)=C3C (stereo unspecified),2,i,-1,i
Cc1nc(NCCc2ccccc2)c2oc3ccccc3c2n1,-3,i,-8,6.3*
CN1CCN(CCCNC(=O)c2cn(C3CCCCC3)c(=O)c3c2c2ccccc2n3C)CC1,3,-5*,-4,i
CSc1nc(N)c2c3c(sc2n1)CN(C)CC3,1,i,-1,7.7*
COc1ccccc1N(CC(=O)Nc1cc(S(=O)(=O)N(C)C)ccc1C)S(=O)(=O)c1cccs1,-1,/,4,/
SMILES,proCasp7 act,CHT inh,procasp3 activ,CHT allo act
Cc1ccc(S(=O)(=O)Nc2nc3ccccc3nc2NCc2ccco2)cc1,-32,i,-7,i
COc1cccc2sc3cc(C#CC4(O)CCCCC4)ccc3c(=O)c12,-9,/,-5,/
O=C1NC(Cc2ccccc2)c2nc3ccccc3c(=O)n2-c2cc(Cl)ccc21 (stereo unspecified),-6,/,1,/
N#CC1=C(N)SC(N)=C(C#N)C1Cc1ccccc1,-16,i,-7,i
COc1ccccc1-n1c(=O)oc2ccc(Cl)cc2c1=O,1,-8.5*,-2,i
O=[N+]([O-])c1cc(-c2ccc(/C=N/n3cnnc3)o2)ccc1Cl,15,i,7,6.5*
Cc1c(OC(C)C(=O)NCc2ccncc2)ccc2c3c(c(=O)oc12)CCCC3 (stereo unspecified),2,-5*,5,i
